Measured values: ChEMBL document CHEMBL5356992, “New nitazoxanide derivatives: design, synthesis, biological evaluation, and molecular docking studies as antibacterial and antimycobacterial agents” (RSC Med Chem, 2023)
Values after ≈ are worked out from the molar mass of the structure shown.

Columns and labels:
[1] = system: Escherichia coli; assay: Antibacterial activity against Escherichia coli ATCC 8739 by broth microdilution method; assay type: functional
How it was run: (§1)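 CLSI broth microdilution on wild-type strains. E. coli ATCC 8739, P. aeruginosa ATCC 27853 and K. pneumoniae ATCC 10031 served as Gram-negatives. S. aureus ATCC 6538 and E. faecalis ATCC 19433 served as Gram-positives. H. pylori ATCC 700392 was tested as the […]. Ciprofloxacin was the reference drug. MIC is given in μM as the mean of three experiments.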

[2] = system: Pseudomonas aeruginosa; assay: Antibacterial activity against Pseudomonas aeruginosa ATCC 27853 by broth microdilution method; assay type: functional; how it was run: as §1
[3] = system: Staphylococcus aureus; assay: Antibacterial activity against Staphylococcus aureus ATCC 6538 by broth microdilution method; assay type: functional; how it was run: as §1
[4] = system: Enterococcus faecalis; assay: Antibacterial activity against Enterococcus faecalis ATCC 19433 by broth microdilution method; assay type: functional; how it was run: as §1
[5] = system: Helicobacter pylori; assay: Antibacterial activity against Helicobacter pylori ATCC 700392 by broth microdilution method; assay type: functional; how it was run: as §1
[6] = system: Mycobacterium tuberculosis; assay: Antimycobacterial activity against Mycobacterium tuberculosis H37Rv incubated for 7 days by alamar blue assay; assay type: functional; conditions: 168 h, time 7 day
How it was run: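 Two-fold serial dilutions in 7H9-S, with growth and sterile controls, incubated at 37 °C for 7 days. Alamar Blue then added and incubated overnight. MIC is the lowest concentration preventing the blue-to-pink change. Means of three experiments.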

[7] = system: RAW264.7; assay: Cytotoxicity against mouse RAW264.7 cells at 25 ug/ml incubated for 48 hrs by MTT assay; assay type: toxicity, cell-based; conditions: raw264.7, 48 h, at 25 µg/mL
How it was run: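 RAW 264.7 mouse macrophages were grown in RPMI with 10% FBS plus penicillin/streptomycin to 80–90% confluency. About 5000 cells/well were seeded on poly-L-lysine-coated plates and held 24 h at 37 °C, 5% CO2. Compound was added at 25 μg mL−1 for 48 h at 37 °C. MTT (0.5 mg mL−1) was added for 3 h, and formazan was read at 595 and 625 nm. Result is % inhibition.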

[8] = Selectivity index, ratio of cytotoxicity against mouse RAW264.7 cells to MIC for Mycobacterium tuberculosis H37Rv; assay type: toxicity, cell-based; conditions: read-out: Selectivity Index
How it was run: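 SI is cytotoxicity divided by the MABA MIC (μg mL⁻¹) against H37Rv. For cytotoxicity, RAW 264.7 cells were grown in RPMI with 10% FBS and penicillin/streptomycin. About 5000 cells per well were seeded on poly-L-lysine plates and held 24 h at 37 °C, 5% CO2. Compounds were added at 25 μg mL⁻¹ for 48 h, then MTT (0.5 mg mL⁻¹) for 3 h. Formazan was read at 595/625 nm and reported as % inhibition.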

[9] = system: Klebsiella pneumoniae; assay: Antibacterial activity against Klebsiella pneumoniae ATCC 10031 by broth microdilution method; assay type: functional; how it was run: as §1
[10] = system: Escherichia coli; assay: Potency index, ratio of nitazoxanide MIC to test compound MIC for antibacterial activity against Escherichia coli ATCC 8739; assay type: functional
[11] = system: Klebsiella pneumoniae; assay: Potency index, ratio of nitazoxanide MIC to test compound MIC for antibacterial activity against Klebsiella pneumoniae ATCC 10031; assay type: functional
[12] = system: Pseudomonas aeruginosa; assay: Potency index, ratio of nitazoxanide MIC to test compound MIC for antibacterial activity against Pseudomonas aeruginosa ATCC 27853; assay type: functional
[13] = system: Enterococcus faecalis; assay: Potency index, ratio of nitazoxanide MIC to test compound MIC for antibacterial activity against Enterococcus faecalis ATCC 19433; assay type: functional
[14] = system: Staphylococcus aureus; assay: Potency index, ratio of nitazoxanide MIC to test compound MIC for antibacterial activity against Staphylococcus aureus ATCC 6538; assay type: functional

Cc1ccc(-c2cn(-c3ccc(C(=O)Nc4ncc([N+](=O)[O-])s4)c(O)c3)nn2)cc1
MIC [1]: 7.1 µM (≈ 3 µg/mL)
MIC [2]: 303 µM (≈ 128 µg/mL)
MIC [3]: 1210 µM (≈ 512 µg/mL)
MIC [4]: 75.8 µM (≈ 32 µg/mL)
MIC [5]: 5.91 µM (≈ 2.5 µg/mL)
MIC [6]: 25 µg/mL (≈ 59.2 µM)
Cell growth inhibition [7]: 27.6%
selectivity ratio [8]: 1

COC(=O)c1cn(-c2ccc(C(=O)Nc3ncc([N+](=O)[O-])s3)c(O)c2)nn1
MIC [1]: 3.84 µM (≈ 1.5 µg/mL)
MIC [2]: 15.4 µM (≈ 6 µg/mL)
MIC [9]: 5.12 µM (≈ 2 µg/mL)
MIC [3]: 10.2 µM (≈ 4 µg/mL)
MIC [5]: 3.84 µM (≈ 1.5 µg/mL)
MIC [6]: > 25 µg/mL
Ratio [10]: 20
Ratio [11]: <=20

O=C(Nc1ncc([N+](=O)[O-])s1)c1ccc(-n2cc(CN3C(=O)C(=O)c4cc(F)ccc43)nn2)cc1O
MIC [2]: 7.85 µM (≈ 4 µg/mL)
MIC [3]: 15.7 µM (≈ 8 µg/mL)
MIC [4]: 4.9 µM (≈ 2.5 µg/mL)
MIC [5]: 3.92 µM (≈ 2 µg/mL)
MIC [6]: > 25 µg/mL
Ratio [12]: >50
Ratio [13]: 25

O=C(Nc1ncc([N+](=O)[O-])s1)c1ccc(-n2cc(CN3CCCC3)nn2)cc1O
MIC [1]: 6.01 µM (≈ 2.5 µg/mL)
MIC [2]: 7.22 µM (≈ 3 µg/mL)
MIC [9]: 12 µM (≈ 5 µg/mL)
MIC [3]: 3.61 µM (≈ 1.5 µg/mL)
MIC [5]: 19.2 µM (≈ 8 µg/mL)
MIC [6]: > 25 µg/mL
Ratio [12]: >50
Ratio [14]: 25

CN1CCN(Cc2cn(-c3ccc(C(=O)Nc4ncc([N+](=O)[O-])s4)c(O)c3)nn2)CC1
MIC [2]: 144 µM (≈ 64 µg/mL)
MIC [9]: 8.99 µM (≈ 4 µg/mL)
MIC [3]: 4.49 µM (≈ 2 µg/mL)
MIC [5]: 6.74 µM (≈ 3 µg/mL)
MIC [6]: > 25 µg/mL
Ratio [11]: <=20
Ratio [14]: 25

O=C(O)c1cn(-c2ccc(C(=O)Nc3ncc([N+](=O)[O-])s3)c(O)c2)nn1
MIC [1]: 6.64 µM (≈ 2.5 µg/mL)
MIC [2]: 10.6 µM (≈ 4 µg/mL)
MIC [9]: 15.9 µM (≈ 6 µg/mL)
MIC [3]: 85 µM (≈ 32 µg/mL)
MIC [5]: 21.2 µM (≈ 8 µg/mL)
MIC [6]: 25 µg/mL (≈ 66.4 µM)
Cell growth inhibition [7]: 27.5%
selectivity ratio [8]: 1

O=C(Nc1ncc([N+](=O)[O-])s1)c1ccc(-n2cc(CN3CCCCC3)nn2)cc1O
MIC [1]: 74.5 µM (≈ 32 µg/mL)
MIC [9]: 1190 µM (≈ 512 µg/mL)
MIC [3]: 9.31 µM (≈ 4 µg/mL)
MIC [4]: 27.9 µM (≈ 12 µg/mL)
MIC [5]: 1.74 µM (≈ 0.747 µg/mL)
MIC [6]: > 25 µg/mL

O=C(Nc1ncc([N+](=O)[O-])s1)c1ccc(-n2cc(CN3C(=O)C(=O)c4cc(Cl)ccc43)nn2)cc1O
MIC [1]: 487 µM (≈ 256 µg/mL)
MIC [9]: 60.9 µM (≈ 32 µg/mL)
MIC [5]: 4.75 µM (≈ 2.5 µg/mL)
MIC [6]: > 25 µg/mL

O=C(Nc1ncc([N+](=O)[O-])s1)c1ccc(-n2cc(CN3CCOCC3)nn2)cc1O
MIC [1]: 1190 µM (≈ 512 µg/mL)
MIC [2]: 148 µM (≈ 64 µg/mL)
MIC [9]: 18.5 µM (≈ 8 µg/mL)
MIC [3]: 6.95 µM (≈ 3 µg/mL)
MIC [5]: 9.27 µM (≈ 4 µg/mL)
MIC [6]: > 25 µg/mL
Ratio [14]: 25

O=C(Nc1ncc([N+](=O)[O-])s1)c1ccc(-n2cc(CN3C(=O)C(=O)c4ccccc43)nn2)cc1O
MIC [2]: 16.3 µM (≈ 8 µg/mL)
MIC [3]: 32.5 µM (≈ 16 µg/mL)
MIC [4]: 4.06 µM (≈ 2 µg/mL)
MIC [5]: 130 µM (≈ 64 µg/mL)
MIC [6]: > 25 µg/mL
Ratio [13]: 25

COc1ccc2c(c1)C(=O)C(=O)N2Cc1cn(-c2ccc(C(=O)Nc3ncc([N+](=O)[O-])s3)c(O)c2)nn1
MIC [1]: 15.3 µM (≈ 8 µg/mL)
MIC [9]: 491 µM (≈ 256 µg/mL)
MIC [3]: 92 µM (≈ 48 µg/mL)
MIC [4]: 184 µM (≈ 96 µg/mL)
MIC [5]: 9.58 µM (≈ 5 µg/mL)
MIC [6]: > 25 µg/mL

O=C(Nc1ncc([N+](=O)[O-])s1)c1ccc(-n2cc(-c3ccccc3)nn2)cc1O
MIC [9]: 39.2 µM (≈ 16 µg/mL)
MIC [3]: 29.4 µM (≈ 12 µg/mL)
MIC [4]: 19.6 µM (≈ 8 µg/mL)
MIC [5]: 14.7 µM (≈ 6 µg/mL)
MIC [6]: > 25 µg/mL

O=C(Nc1ncc([N+](=O)[O-])s1)c1ccc(-n2cc(CO)nn2)cc1O
MIC [2]: 353 µM (≈ 128 µg/mL)
MIC [9]: 88.3 µM (≈ 32 µg/mL)
MIC [4]: 132 µM (≈ 48 µg/mL)
MIC [5]: 44.1 µM (≈ 16 µg/mL)
MIC [6]: > 25 µg/mL

O=C(Nc1ncc([N+](=O)[O-])s1)c1ccc(-n2cc(CSc3nc4ccccc4s3)nn2)cc1O
MIC [1]: 3.9 µM (≈ 2 µg/mL)
MIC [2]: 31.3 µM (≈ 16 µg/mL)
MIC [9]: 23.4 µM (≈ 12 µg/mL)
MIC [3]: 3.9 µM (≈ 2 µg/mL)
MIC [5]: 15.6 µM (≈ 8 µg/mL)
MIC [6]: > 25 µg/mL
Ratio [10]: 20
Ratio [14]: 25

[N-]=[N+]=Nc1ccc(C(=O)Nc2ncc([N+](=O)[O-])s2)c(O)c1
MIC [1]: 4.89 µM (≈ 1.5 µg/mL)
MIC [9]: 313 µM (≈ 96 µg/mL)
MIC [3]: 9.79 µM (≈ 3 µg/mL)
MIC [4]: 26.1 µM (≈ 8 µg/mL)
MIC [5]: 104 µM (≈ 32 µg/mL)
MIC [6]: 3.12 µg/mL (≈ 10.2 µM)
Cell growth inhibition [7]: 28.53%
selectivity ratio [8]: 8
Ratio [10]: 20

O=C(Nc1ncc([N+](=O)[O-])s1)c1ccc(-n2cc(CN3CCN(c4ccccc4)CC3)nn2)cc1O
MIC [1]: 11.8 µM (≈ 6 µg/mL)
MIC [2]: 2.96 µM (≈ 1.5 µg/mL)
MIC [9]: 253 µM (≈ 128 µg/mL)
MIC [3]: 505 µM (≈ 256 µg/mL)
MIC [4]: 1.97 µM (≈ 0.998 µg/mL)
MIC [5]: 31.6 µM (≈ 16 µg/mL)
MIC [6]: > 25 µg/mL
Ratio [12]: >50
Ratio [13]: 25

O=C(O)c1cn(C2CC2)c2cc(N3CCNCC3)c(F)cc2c1=O [CIPROFLOXACIN]
MIC [1]: 0.3 µM (≈ 0.0994 µg/mL)
MIC [2]: 4.53 µM (≈ 1.5 µg/mL)
MIC [9]: 9.05 µM (≈ 3 µg/mL)
MIC [3]: 3.01 µM (≈ 0.997 µg/mL)
MIC [4]: 6.03 µM (≈ 2 µg/mL)
MIC [5]: 1.5 µM (≈ 0.497 µg/mL)

CC[C@@H](CO)NCCN[C@@H](CC)CO [ETHAMBUTOL]
MIC [6]: 1.56 µg/mL (≈ 7.64 µM)

NNC(=O)c1ccncc1 [ISONIAZID]
MIC [6]: 0.05 µg/mL (≈ 0.365 µM)

CC(=O)Oc1ccccc1C(=O)Nc1ncc([N+](=O)[O-])s1 [NITAZOXANIDE]
MIC [1]: 104 µM (≈ 32 µg/mL)
MIC [2]: 417 µM (≈ 128 µg/mL)
MIC [9]: 182 µM (≈ 56 µg/mL)
MIC [3]: 104 µM (≈ 32 µg/mL)
MIC [4]: 156 µM (≈ 48 µg/mL)
MIC [5]: 13 µM (≈ 4 µg/mL)
Cell growth inhibition [7]: 20.65%
selectivity ratio [8]: 4

CO[C@H]1/C=C/O[C@@]2(C)Oc3c(C)c(O)c4c(O)c(c(/C=N/N5CCN(C)CC5)c(O)c4c3C2=O)NC(=O)/C(C)=C\C=C\[C@H](C)[C@H](O)[C@@H](C)[C@@H](O)[C@@H](C)[C@H](OC(C)=O)[C@@H]1C [RIFAMPIN]
MIC [6]: 0.1 µg/mL (≈ 0.122 µM)

O=C(Nc1ncc([N+](=O)[O-])s1)c1ccccc1O [TIZOXANIDE]
MIC [1]: 181 µM (≈ 48 µg/mL)
MIC [2]: 362 µM (≈ 96 µg/mL)
MIC [9]: 241 µM (≈ 64 µg/mL)
MIC [3]: 151 µM (≈ 40 µg/mL)
MIC [4]: 136 µM (≈ 36 µg/mL)
MIC [5]: 11.3 µM (≈ 3 µg/mL)
